Experimental data gathered from unrelated publications.
Lines come from different studies, so protocols differ.
Observed: microbial growth

Compound | organism | test | system | conditions | MIC
CCCCCCC#Cc1cncc(-c2nnc(SCc3cc(C(F)(F)F)cc(C(F)(F)F)c3)n2CCCN)c1 | Acinetobacter baumannii | broth dilution | ATCC17978 | – | 32 µg/mL
C[C@@H]1O[C@@H](OC[C@H]2O[C@@H](Oc3c(-c4ccc(O)c(O)c4)oc4cc(O)cc(O)c4c3=O)[C@H](O)[C@@H](O)[C@@H]2O)[C@H](O)[C@H](O)[C@H]1O | Streptococcus gordonii | broth dilution | – | 24 h | 200 µg/mL
CNC(C)C1CCC(N)C(OC2C(N)CC(N)C(OC3OCC(C)(O)C(NC)C3O)C2O)O1 (stereo not shown) | Proteus mirabilis | broth dilution | – | – | 2 µg/mL
O=c1oc2c(O)c(O)cc3c(=O)oc4c(O)c(O)cc1c4c23 | Streptococcus gordonii | broth dilution | – | 24 h | 100 µg/mL
CC1(C)S[C@@H]2[C@H](NC(=O)[C@H](N)c3ccccc3)C(=O)N2[C@H]1C(=O)O | Acinetobacter baumannii | broth dilution | ATCC19606 | – | > 64 µg/mL
CCCCCCC#Cc1cncc(-c2nnc(SCc3ccc([N+](=O)[O-])cc3)n2CCCN)c1 | Acinetobacter baumannii | broth dilution | ATCC17978 | – | 64 µg/mL
CC[C@H]1OC(=O)[C@H](C)[C@@H](O[C@H]2C[C@@](C)(OC)[C@@H](O)[C@H](C)O2)[C@H](C)[C@@H](O[C@@H]2O[C@H](C)C[C@H](N(C)C)[C@H]2O)[C@](C)(O)C[C@@H](C)CN(C)[C@H](C)[C@@H](O)[C@]1(C)O | Acinetobacter baumannii | broth dilution | ATCCBAA1605 | – | 16 µg/mL
O=C1O[C@H]2[C@@H]3OC(=O)c4cc(O)c(O)c(O)c4-c4c(O)c(O)c5oc(=O)c6c(c(O)c(O)c7oc(=O)c4c5c76)-c4c(cc(O)c(O)c4O)C(=O)OC[C@H]3OC(O)[C@@H]2OC(=O)c2cc(O)c(O)c(O)c2-c2c1cc(O)c(O)c2O (mixture of isomers) | Streptococcus gordonii | broth dilution | – | 24 h | 100 µg/mL
CC1(C)S[C@@H]2[C@H](NC(=O)[C@H](N)c3ccc(O)cc3)C(=O)N2[C@H]1C(=O)O | Acinetobacter baumannii | broth dilution | ATCCBAA1605 | – | > 64 µg/mL
CCCCCCCCCCCC[N+](C)(C)Cc1ccccc1 | Acinetobacter baumannii | – | ATCC17978 | – | 63 µM
